Results on nine molecules are retold here after ChEMBL document CHEMBL1149849, “Capnellenes from the Formosan soft coral Capnella imbricata” (2008).

Assay [1] deals with RAW264.7. Description: Antiinflammatory activity against LPS-stimulated mouse RAW264.7 cells assessed as reduction of iNOS level at 10 uM after 16 hrs by DC protein assay. The format is functional. The essentials: (§1)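 RAW264.7 cells activated with E. coli LPS (0.01 µg/mL) for 16 h with or without test compound. Cells washed in ice-cold PBS, lysed, and centrifuged at 20000g, 30 min, 4 °C. Supernatant protein measured by DC assay (Lowry-modified); equal protein loaded for SDS-PAGE, transferred to PVDF, blocked, and probed 180 min with anti-iNOS or anti-COX-2 (1:1000). Levels reported relative to LPS-only control.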

The test system of assay [2] is RAW264.7. Description: Antiinflammatory activity against LPS-stimulated mouse RAW264.7 cells assessed as reduction of COX2 level at 10 uM after 16 hrs by DC protein assay. It is filed as functional. The essentials: as §1

Activity calls are given as the source filed them. The calls are words filed in the database; no cut-off is given here.

Turning to `CC1(C)CC[C@@]2(C)C[C@@H]3CC(=O)C(CO)=C3[C@@H]12`, the outcome with RAW264.7 [1] and in the assay on RAW264.7 [2] was inactive.

With `C=C1[C@H]2[C@@H](C[C@@H]1O)C[C@]1(C)CCC(C)(C)[C@H]21`, the result in the assay with RAW264.7 [1] and in the assay on RAW264.7 [2] was inactive.

As for `C=C1[C@@H](O)C[C@H]2C[C@]3(CO)CCC(C)(C)[C@@H]3[C@@]12O`, the result with RAW264.7 [1] and with RAW264.7 [2] was inactive.

As to `C=C1[C@H]2[C@@H](C[C@@H]1O)C[C@]1(C)CC[C@](C)(CO)[C@H]21`, the result in the assay on RAW264.7 [1] and in the assay with RAW264.7 [2] was inactive.

Turning to `C=C1C(=O)C[C@H]2C[C@]3(C)CCC(C)(C)[C@@H]3[C@@]12O`, the Activity in the assay with RAW264.7 [1] stood at 34.8. Besides, the outcome in the assay with RAW264.7 [2] was inactive.

In the case of `C=C1[C@@H](O)C[C@H]2C[C@]3(C)CCC(C)(C)[C@@H]3[C@@]12O`, the Activity is given as 1.2 with RAW264.7 [1] and 24.8 with RAW264.7 [2].

For `C=C1[C@@H](OC(C)=O)C[C@H]2C[C@]3(C)CCC(C)(C)[C@@H]3[C@@]12O`, the Activity was determined as 54.4 in the assay on RAW264.7 [1] and 62.9 in the assay with RAW264.7 [2].

For `C=C1[C@@H](OC(C)=O)C[C@H]2C[C@]3(C)CCC(C)(C)[C@@H]3[C@@]12OC(C)=O`, the result in the assay with RAW264.7 [1] and with RAW264.7 [2] was inactive.

Consider `C=C1[C@H]2[C@@H](C[C@@H]1OC(C)=O)C[C@]1(C)CCC(C)(C)[C@H]21`, for which the result in the assay on RAW264.7 [1] and in the assay with RAW264.7 [2] was inactive.
